Only a sample is shown.
Apaf-1 act: activators of human Apaf-1 apoptosome; O14727; Apaf-1 apoptosome caspase-3 activation, DEVD-Rh110 fluorescence; hits give low values; 0.31% of 330,000 active; activity change, negative = activation, % at 20 µM;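 active = activity change at or below -40% at 20 µM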
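system = biochemical Apaf-1 apoptosome reconstitution | buffer or medium = 20 mM HEPES pH 7.5 with CHAPS, BSA | also added = dATP and cytochrome c as apoptosome triggers, (Z-DEVD)2-Rh110 substrate | incubation = 30 min compound preincubation and 50 min reaction, both room temperature | measured by = fluorescence, 540 nm emission, 480 nm excitation | read-out basis = Caspase-3 cleavage activity downstream of Apaf-1 activation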
Rh110 act interf: interferes with Rh110 fluorescence, flagging false Apaf-1 activators; shares compounds with Apaf-1 act; AID 504616; Rh110 fluorescence interference, quenched caspase reaction, Ex480/Em540; 980 tested, under 10 active; fluorescence interference (activity change), % at 20 µM, hits read low;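 active = mean activity change at or below -40% when tested at 20 µM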
Apaf-1 act conf2: confirmation of human Apaf-1 activators; shares compounds with Apaf-1 act; activity change, negative = activation, % at 20 µM; AID 504617; 5% of 980 active; reconstituted apoptosome caspase-3 activity, DEVD-Rh110 fluorescence; hits give low values;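 active = mean activity change at or below -40%, meaning activation of 40% or more, at 20 µM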
Apaf1 act interf: counter-screen for Apaf-1 activators: fluorescence interference, dose response; fluorescence interference counterscreen, Apaf-1 activator assay; shares compounds with Apaf-1 act; 55 tested, under 10 active; EC50, µM; call rule not given here
Of the large screens only hits and unclear results are named; the others gave an inactive call (follow-up assays come after a bar, where shown).

C[C@H]1CN([C@@H](C)CO)C(=O)Cc2cc(NC(=O)CCC(F)(F)F)ccc2O[C@H]1CN(C)Cc1ccc(-c2ccccc2)cc1	none
CS(=O)(=O)N(CC(=O)N1CCN(c2ccccc2)CC1)c1ccccc1Cl	Apaf-1 act -164 | Rh110 act interf inactive | Apaf-1 act conf2 inactive
CN(C)CCCN(C(=O)CCc1ccccc1)c1nc2ccc(Cl)cc2s1	none
Cc1ccc(S(=O)(=O)N2CCN(c3ccc([N+](=O)[O-])c4cccnc34)CC2)cc1	none
Oc1ccc(-c2csc(-c3c[nH]c4ccccc34)n2)c(O)c1	Apaf-1 act -276 | Rh110 act interf inactive | Apaf-1 act conf2 inactive
CCCCCc1cc(=O)oc2c(C(CCN3CCCC(C)C3)c3ccc4c(c3)OCO4)c(OC)cc(OC)c12 (configuration not stated)	none
O=C(CSc1ccccn1)N1CCN(c2ccccc2)CC1	Apaf-1 act -49 | Rh110 act interf inactive | Apaf-1 act conf2 inactive
CC1=NN(c2ccccc2)C(=O)/C1=C\N(O)c1ccccc1	none
COc1cc(C(=O)NC(C)c2ccc(-n3ccnc3)cc2)cc(OC)c1C (configuration not stated)	none
Cc1ccc2c(CN3CCCCC3C)cc(=O)oc2c1C (configuration not stated)	Apaf-1 act -49.6 | Rh110 act interf inactive | Apaf-1 act conf2 inactive
CCc1ccc(CNc2ccc(O)cc2)cc1	none
CN(C)C(=O)c1ccc(NC(=O)c2sccc2-c2ccccc2)cc1	none
COc1cc2oc3ccccc3c2cc1N(CC(=O)N1CCCCC1)S(=O)(=O)c1ccc(C)cc1	Apaf-1 act -236.4 | Rh110 act interf inactive | Apaf-1 act conf2 inactive
CC(=O)Nc1ccc2c(c1)N(C(=O)CN(C)C)c1ccccc1CC2	none
O=C(NCc1ccccc1)C1(CC2CC(c3ccccc3)=NO2)CCNCC1 (configuration not stated)	none
COc1ccc(C(=O)c2nccc3cc(OC)c(OC)cc23)cc1OC	none
COc1ccc(CNC(=O)c2c(N)n(CCCN3CCOCC3)c3nc4ccccc4nc23)cc1	none
Cc1ccc(-n2nc(C)c3c2OC(N)=C(C#N)C3c2ccoc2)cc1 (configuration not stated)	none
O=C1c2ccccc2-c2c1nc1c([n+]2[O-])CCCC1	none
CN(C)CCC(c1ccc(Br)cc1)c1ccccn1 (configuration not stated)	none
CN(CCCN1c2ccccc2CCc2ccccc21)CC(=O)c1ccc(Cl)cc1	none
Cc1ccc2nc(-c3cccnc3)c(NC3CCCCC3)n2c1	Apaf-1 act -50 | Rh110 act interf inactive | Apaf-1 act conf2 inactive
CCOC(=O)N1CCN(c2cc(NCCC(=O)O)c3c4c(onc24)-c2ccccc2C3=O)CC1	none
Oc1cc(NCCN2CCOCC2)cc2cccnc12	none
Cc1nc2sccn2c(=O)c1CCN1CCC(=C(c2ccc(F)cc2)c2ccc(F)cc2)CC1	none
N#Cc1cn(Cc2ccncc2)c(=O)[nH]c1=O	Apaf-1 act -182 | Rh110 act interf inactive | Apaf-1 act conf2 inactive
C#CCOCCOCCOCCNc1nc(N2CCN(C(=O)CCCCCCCCCCNC(=O)Cn3cc(C[C@@H](C)O)nn3)CC2)nc(N2CCN(C(=O)CCCCCCCCCCNC(=O)[C@H](CCCN=C(N)N)n3cc(C[C@@H](C)CC)nn3)CC2)n1	none
CC(C)COCC(CN(Cc1ccccc1)c1ccccc1)N1CCCC1 (configuration not stated)	none
NC(CO)C(=O)NNCc1ccc(O)c(O)c1O (configuration not stated)	none
Cc1[nH][nH]c(=O)c1C(c1ccc(-c2ccc(F)cc2)o1)c1c(C)[nH][nH]c1=O	none
CC1CCN(C2=C(NS(=O)(=O)c3ccc(Cl)cc3)C(=O)c3ccccc3C2=O)CC1	none
CS(=O)c1nc(-c2ccc(Br)cc2)cc(-c2ccccc2)c1C#N (configuration not stated)	none
Nc1c(C(=O)NCc2ccccc2)c2nc3ccccc3nc2n1CCCN1CCOCC1	none
Oc1ccc(NCc2ccccc2OCc2ccccc2F)cc1	none
O=C(Nc1ccnn1C1CCN(C/C=C/c2ccccc2)CC1)c1ccccc1Cl	Apaf-1 act -61
Cc1[nH][nH]c(=O)c1C(c1c(C)[nH][nH]c1=O)c1cn(Cc2cccc3ccccc23)c2ccccc12	none
Nc1ccc2ncccc2c1	none
COCCN1C=C2C(=O)C(C)(OC(=O)CCC(=O)OC)C(=O)C(Br)=C2C=C1c1ccc(OC)cc1 (configuration not stated)	none | Apaf1 act interf inactive
CCOc1cc(CNc2ccc(N(C)C)cc2)cc(Br)c1OCC(=O)NC(C)(C)C	none
Cc1ccc(C(=O)NC(C)c2nc3ccccc3n2CC(=O)Nc2c(C)cc(C)cc2C)cc1 (configuration not stated)	Apaf-1 act -100
CN(Cc1c(F)cccc1Cl)c1nnnn1-c1ccccc1	Apaf-1 act -64 | Rh110 act interf inactive | Apaf-1 act conf2 inactive
CC(OC(=O)c1cc(O)c2ccccc2c1O)C(=O)Nc1ccc(C(N)=O)cc1 (configuration not stated)	none
O=C1c2ccccc2C(=O)C1c1ccc2ccccc2n1	Apaf-1 act -333.6 | Rh110 act interf inactive | Apaf-1 act conf2 inactive
COc1ccc(/C=C/C(=O)Nc2cc(C)nn2-c2nc3ccccc3[nH]2)cc1	Apaf-1 act -56.2 | Rh110 act interf inactive | Apaf-1 act conf2 inactive
Cc1nc(Nc2cnc(/C=C/c3cc(C(=O)Nc4cccc(C(F)(F)F)c4)ccc3C)cn2)cc(N2CCNCC2)n1	none
CC1(C(=O)NCc2ccccn2)C=CCN1C(=O)c1ccccc1 (configuration not stated)	Apaf-1 act -272.6 | Rh110 act interf inactive | Apaf-1 act conf2 inactive
Cc1[nH]n(-c2ccccc2)c(=O)c1C(C[N+](=O)[O-])c1ccc(F)cc1 (configuration not stated)	none
O=C(NCCC(=O)N1CCN(c2cccc(Cl)c2)CC1)c1ccc(Br)cc1	none
NC(=O)N(CCC(=O)O)c1ccccc1	Apaf-1 act -47 | Rh110 act interf inactive | Apaf-1 act conf2 inactive
N=c1n(Cc2ccccc2)c2ccccc2n1CC(O)COc1ccc(Cl)cc1Cl (configuration not stated)	none
COCCOC(=O)c1[nH]c2c(c1C)C(=O)C(C(=O)OC)C(C)C2 (configuration not stated)	Apaf-1 act -67.6 | Rh110 act interf inactive | Apaf-1 act conf2 inactive
Oc1cc(NCCc2cccnc2)cc2cccnc12	none
CCN(CC)c1ccc(N=Cc2ccc([N+](=O)[O-])o2)cc1	none
Oc1cccc(C=NCc2ccccc2)c1O	none
O=C(N/N=C/c1cc(Cl)cc([N+](=O)[O-])c1O)NC12CC3CC(CC(C3)C1)C2	Apaf-1 act -56 | Rh110 act interf inactive | Apaf-1 act conf2 -121 | Apaf1 act interf inactive
NS(=O)(=O)c1ccc2c(c1)C1C=CCC1C(C1CC=CCC1)N2 (configuration not stated)	none
O=C(NC(=S)Nc1ccccc1C(F)(F)F)c1ccccc1F	Apaf-1 act -244 | Rh110 act interf inactive | Apaf-1 act conf2 inactive

Screens (PubChem BioAssay)
